Reference: ChEMBL document CHEMBL4330179, “De Novo Discovery of Nonstandard Macrocyclic Peptides as Noncompetitive Inhibitors of the Zika Virus NS2B-NS3 Protease” (ACS Med Chem Lett, 2019)
pIC50, pKd, pKi: −log10 of the molar value. Calls of active or inactive are those of the source. Positions of bridges follow the written chain, without caps; N, C: chain ends. Non-standard residues stand in square brackets, D forms with d. Residues, ends and D or L forms follow the SMILES beside them. NMeY = CN[C@@H](Cc1ccc(O)cc1)C(=O)O; NMeF = CN[C@@H](Cc1ccccc1)C(=O)O; NMeS = CN[C@@H](CO)C(=O)O; Sar = CNCC(=O)O

How the values were obtained:
[1] = biological target: T1, Nonstructural protein 3 (Zika virus, UniProt A0A024AXB9); assay: Inhibition of C-terminal His6-tagged linked Zika virus NS2B-NS3 protease domain expressed in Escherichia coli Bl21(DE3) using Bz-Nle-Lys-Lys-Arg-AMC as substrate after 30 mins by fluorophotometric method
How it was run: (§1)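 Fluorogenic substrate Bz-Nle-Lys-Lys-Arg-AMC against linked gZiPro, run at four substrate concentrations across a range of inhibitor concentrations. Ki comes from nonlinear least-squares fits to a noncompetitive inhibition model, and the mode is checked on Cornish–Bowden plots.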

[2] = biological target: T1, Nonstructural protein 3; assay: Non-competitive inhibition of C-terminal His6-tagged linked Zika virus NS2B-NS3 protease domain expressed in Escherichia coli Bl21(DE3) using Bz-Nle-Lys-Lys-Arg-AMC as substrate after 30 mins by Cornish-Bowden plot analysis; how it was run: as §1
[3] = system: Huh-7; assay: Cytotoxicity against human HuH7 cells assessed as reduction in cell viability up to 12.5 uM after 24 to 48 hrs by CellTiter-Blue assay; format: cell-based
How it was run: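 Huh-7 cells exposed to compounds for 24 h and 48 h. Metabolic activity is read as % reduction relative to nontreated cells, with 80% viability used as the cutoff.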

[4] = biological target: Trypsin (Homo sapiens) (UniProt P07477+P07478+P35030); assay: Inhibition of trypsin (unknown origin) at 25 uM using Boc-Val-Pro-Arg-AMC as substrate preincubated for 15 mins followed by substrate addition and measured for 10 mins by fluorescence assay; format: protein assay
How it was run: (§2)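 Serine protease counter-screens (thrombin, trypsin), tested up to a highest concentration of 25 or 50 μM.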

[5] = Selectivity index, ratio of IC50 for C-terminal His6-tagged linked West Nile virus NS2B-NS3 protease domain expressed in Escherichia coli Bl21(DE3) to Ki for non-competitive inhibition of C-terminal His6-tagged linked Zika virus NS2B-NS3 protease domain expressed in Escherichia coli Bl21(DE3)
[6] = biological target: Prothrombin (Homo sapiens) (UniProt P00734); assay: Inhibition of thrombin (unknown origin) at 25 uM using Boc-Val-Pro-Arg-AMC as substrate preincubated for 15 mins followed by substrate addition and measured for 10 mins by fluorescence assay; how it was run: as §2
[7] = biological target: T2, Nonstructural protein 3 (Zika virus) (UniProt A0A024AXB9); assay: Competitive inhibition of C-terminal His6-tagged linked Zika virus NS2B-NS3 protease domain expressed in Escherichia coli Bl21(DE3) using Bz-Nle-Lys-Lys-Arg-AMC as substrate after 30 mins by Cornish-Bowden plot analysis
[8] = biological target: T1, Nonstructural protein 3; assay: Inhibition of C-terminal His6-tagged unlinked Zika virus NS2B-NS3 protease domain expressed in Escherichia coli Bl21(DE3) using Bz-Nle-Lys-Lys-Arg-AMC as substrate after 30 mins by fluorophotometric method
How it was run: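 Unlinked Zika NS2B-NS3 protease at 0.5 nM with Bz-Nle-Lys-Lys-Arg-AMC substrate.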

[9] = biological target: T1, Nonstructural protein 3; assay: Binding affinity to C-terminal His6-tagged linked Zika virus NS2B-NS3 protease domain by SPR analysis
How it was run: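 Dissociation constants measured by surface plasmon resonance, with the linked Zika NS2B-NS3 protease (gZiPro) immobilized on the chip.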

[10] = biological target: T2, Nonstructural protein 3 (Zika virus); assay: Inhibition of C-terminal His6-tagged unlinked Zika virus NS2B-NS3 protease domain expressed in Escherichia coli Bl21(DE3) at 200 to 400 nM using Bz-Nle-Lys-Lys-Arg-AMC as substrate after 30 mins in presence of cn-716 by fluorophotometric method
[11] = biological target: Genome polyprotein (dengue virus type 2, UniProt P29990); assay: Inhibition of C-terminal His6-tagged linked Dengue virus serotype 2 NS2B-NS3 protease domain expressed in Escherichia coli Bl21(DE3) preincubated for 15 mins followed by Abz-Nle-Lys-Arg-Arg-Ser-3-(NO2)Tyr substrate addition and measured for 15 mins by fluorescence method
How it was run: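 DENV-2 NS2B-NS3 protease used at 100 nM against the FRET substrate Abz-Nle-Lys-Arg-Arg-Ser-3-(NO2)Tyr. IC50 values were calculated for a substrate concentration of 50 μM.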

[12] = biological target: Genome polyprotein (West Nile virus, UniProt P06935); assay: Inhibition of C-terminal His6-tagged linked West Nile virus NS2B-NS3 protease domain expressed in Escherichia coli Bl21(DE3) preincubated for 15 mins followed by AbzGly-Leu-Lys-Arg-Gly-Gly-3-(NO2)Tyr substrate addition and measured for 15 mins by fluorescence method
How it was run: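 West Nile virus NS2B-NS3 protease at 150 nM with internally quenched substrate Abz-Gly-Leu-Lys-Arg-Gly-Gly-3-(NO2)Tyr. IC50 is calculated for 50 μM substrate.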

[13] = Selectivity index, ratio of IC50 for C-terminal His6-tagged linked Dengue virus serotype 2 NS2B-NS3 protease domain expressed in Escherichia coli Bl21(DE3) to Ki for non-competitive inhibition of C-terminal His6-tagged linked Zika virus NS2B-NS3 protease domain expressed in Escherichia coli Bl21(DE3)

T1 sequence (A0A024AXB9 whole entry, the tested form may be a part): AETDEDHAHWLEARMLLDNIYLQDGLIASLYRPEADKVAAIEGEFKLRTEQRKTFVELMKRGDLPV
T2 sequence (A0A024AXB9 as listed by the source): as the sequence (A0A024AXB9 whole entry, the tested form may be a part) above
Chain of Genome polyprotein (dengue virus type 2, UniProt P29990) (P29990 1346-1475 limits assumed): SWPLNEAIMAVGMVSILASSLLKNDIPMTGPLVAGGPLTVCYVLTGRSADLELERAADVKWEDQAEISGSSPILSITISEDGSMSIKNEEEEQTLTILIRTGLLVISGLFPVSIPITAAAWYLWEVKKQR
Chain of Genome polyprotein (dengue virus type 2, UniProt P29990) (P29990 1476-2093 limits assumed): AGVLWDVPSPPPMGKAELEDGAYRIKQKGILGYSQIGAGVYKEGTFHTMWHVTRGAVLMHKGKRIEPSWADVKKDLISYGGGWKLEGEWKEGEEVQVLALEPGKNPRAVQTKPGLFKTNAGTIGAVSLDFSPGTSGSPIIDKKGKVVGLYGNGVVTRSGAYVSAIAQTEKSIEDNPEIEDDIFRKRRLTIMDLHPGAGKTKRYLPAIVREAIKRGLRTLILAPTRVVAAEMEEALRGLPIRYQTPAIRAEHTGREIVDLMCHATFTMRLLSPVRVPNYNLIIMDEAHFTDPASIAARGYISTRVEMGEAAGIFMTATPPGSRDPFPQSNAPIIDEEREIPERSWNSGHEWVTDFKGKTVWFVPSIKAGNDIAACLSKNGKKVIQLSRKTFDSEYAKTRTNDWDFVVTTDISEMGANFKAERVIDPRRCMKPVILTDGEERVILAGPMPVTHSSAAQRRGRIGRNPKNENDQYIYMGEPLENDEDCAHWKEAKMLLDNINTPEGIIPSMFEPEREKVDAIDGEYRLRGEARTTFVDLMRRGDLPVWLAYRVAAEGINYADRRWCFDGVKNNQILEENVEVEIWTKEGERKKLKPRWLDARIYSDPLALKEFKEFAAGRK
Chain of Genome polyprotein (West Nile virus, UniProt P06935) (P06935 1371-1501 limits assumed): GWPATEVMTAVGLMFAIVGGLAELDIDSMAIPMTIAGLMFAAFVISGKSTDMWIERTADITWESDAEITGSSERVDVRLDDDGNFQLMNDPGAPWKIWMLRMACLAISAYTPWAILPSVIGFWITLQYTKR
Chain of Genome polyprotein (West Nile virus, UniProt P06935) (P06935 1502-2120 limits assumed): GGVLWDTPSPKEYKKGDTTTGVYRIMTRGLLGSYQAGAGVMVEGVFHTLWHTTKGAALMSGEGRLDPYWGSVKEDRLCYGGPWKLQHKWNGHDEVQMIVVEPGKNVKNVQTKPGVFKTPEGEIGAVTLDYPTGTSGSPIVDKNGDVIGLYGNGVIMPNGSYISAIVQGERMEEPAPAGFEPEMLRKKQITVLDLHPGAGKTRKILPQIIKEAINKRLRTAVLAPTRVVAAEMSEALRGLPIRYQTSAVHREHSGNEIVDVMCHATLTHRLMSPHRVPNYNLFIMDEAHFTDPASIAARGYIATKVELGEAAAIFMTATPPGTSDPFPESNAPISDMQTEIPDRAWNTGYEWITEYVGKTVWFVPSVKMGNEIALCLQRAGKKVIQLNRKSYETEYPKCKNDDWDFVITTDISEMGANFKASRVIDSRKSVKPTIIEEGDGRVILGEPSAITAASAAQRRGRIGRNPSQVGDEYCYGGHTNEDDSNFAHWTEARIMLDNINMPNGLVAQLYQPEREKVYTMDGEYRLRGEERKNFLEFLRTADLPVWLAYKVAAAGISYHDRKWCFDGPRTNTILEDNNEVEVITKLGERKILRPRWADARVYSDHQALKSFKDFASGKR

| SMILES | pIC50 [1] | pKi [2] | Activity [3] | inhibition [4] | Selectivity Index [5] | inhibition [6] | inhibition [7] | pIC50 [8] | pKd [9] | inhibition [10] | pIC50 [11] | pIC50 [12] | Selectivity Index [13] |
| --- | --- | --- | --- | --- | --- | --- | --- | --- | --- | --- | --- | --- | --- |
| COc1ccc(C[C@H]2C(=O)N[C@@H](CCCCN)C(=O)N(C)[C@@H](Cc3ccccc3)C(=O)N[C@@H](CCCCN)C(=O)N(C)[C@@H](CO)C(=O)N(C)[C@@H](Cc3ccc(OC)cc3)C(=O)N[C@@H](CCCCN)C(=O)N(C)[C@@H](Cc3ccc(OC)cc3)C(=O)N(C)[C@@H](Cc3ccc(OC)cc3)C(=O)N[C@@H](CCCCN)C(=O)N[C@H](C(N)=O)CSCC(=O)N[C@@H](Cc3ccc(O)cc3)C(=O)N2C)cc1 ({CH2CO}-Y[NMeY](Me)K[NMeF]K[NMeS][NMeY](Me)K[NMeY](Me)[NMeY](Me)KC-NH2; thioether N-12) | 6.21 | 6.36 | Non-Toxic | inactive | > 10 | inactive | inactive | 6.60 | 8.05 | Active | 5.77 | 5.41 | > 10 |
| CC[C@H](C)[C@@H]1NC(=O)[C@H](C)NC(=O)[C@@H](Cc2ccc(O)cc2)NC(=O)CSC[C@@H](C(N)=O)NC(=O)[C@H](CC(N)=O)NC(=O)[C@H](CC(C)C)N(C)C(=O)[C@H](Cc2ccc(O)cc2)NC(=O)[C@H](CCCCN)NC(=O)[C@H](CC(N)=O)NC(=O)[C@H](Cc2ccc(O)cc2)NC(=O)[C@H](Cc2ccc(OC)cc2)N(C)C(=O)[C@H]([C@@H](C)CC)NC1=O | 5.15 | 5.46 |  |  |  |  | inactive | 5.49 | 6.77 |  | < 4.70 | < 4.70 |  |
| CC[C@H](C)[C@@H]1NC(=O)CN(C)C(=O)[C@H](Cc2ccc(O)cc2)NC(=O)CSC[C@@H](C(N)=O)NC(=O)[C@@H]2CCCN2C(=O)[C@H]([C@@H](C)CC)NC(=O)[C@H](Cc2ccc(OC)cc2)N(C)C(=O)[C@H](Cc2ccc(OC)cc2)N(C)C(=O)[C@H](CC(N)=O)NC(=O)[C@H](Cc2ccc(O)cc2)NC(=O)[C@H](CCCCN)NC(=O)[C@H](C)NC1=O ({CH2CO}-Y[Sar]IAKYN[NMeY](Me)[NMeY](Me)IPC-NH2; thioether N-12) | 4.78 | 4.69 |  |  |  |  | inactive | 5.34 | 8.05 |  | ≤ 4.70 | ≤ 4.70 |  |
| COc1ccc(C[C@H]2C(=O)N[C@@H](Cc3ccccc3)C(=O)N[C@H](C(N)=O)CSCC(=O)N[C@@H](Cc3ccc(O)cc3)C(=O)N[C@@H]([C@@H](C)O)C(=O)N[C@@H](CC(N)=O)C(=O)N[C@@H](Cc3ccccc3)C(=O)N[C@@H](Cc3ccc(O)cc3)C(=O)N[C@@H](CC(C)C)C(=O)N[C@@H](Cc3ccc(O)cc3)C(=O)N3CCC[C@H]3C(=O)N[C@@H](Cc3ccc(O)cc3)C(=O)N2C)cc1 ({CH2CO}-YTNFYLYPY[NMeY](Me)FC-NH2; thioether N-12) | 5.48 | 5.70 |  |  | > 10 |  | inactive | 5.66 | 8.10 |  | < 4.70 | < 4.70 | > 10 |
| CC(C)C[C@@H]1NC(=O)[C@H]([C@@H](C)O)NC(=O)[C@H](Cc2ccc(O)cc2)NC(=O)CSC[C@@H](C(N)=O)NC(=O)[C@H](Cc2ccccc2)NC(=O)[C@H](Cc2ccccc2)NC(=O)[C@H]([C@@H](C)O)NC(=O)CN(C)C(=O)[C@H](CC(N)=O)NC(=O)[C@H](Cc2cnc[nH]2)NC(=O)[C@H](Cc2ccccc2)NC(=O)[C@@H]2CCCN2C1=O ({CH2CO}-YTLPFHN[Sar]TFFC-NH2; thioether N-12) |  | < 4.00 |  |  |  |  | inactive | ≤ 4.30 | 8.30 |  | < 4.70 | < 4.70 |  |
| CC[C@H](C)[C@@H]1NC(=O)[C@H](CC(N)=O)NC(=O)[C@H](C(C)C)NC(=O)[C@H](CC(C)C)NC(=O)[C@H]([C@@H](C)O)NC(=O)[C@H](CC(N)=O)NC(=O)[C@H](Cc2ccc(OC)cc2)N(C)C(=O)[C@H]([C@@H](C)CC)NC(=O)[C@H](CCCCN)NC(=O)[C@H](Cc2c[nH]c3ccccc23)NC(=O)[C@H](Cc2ccc(O)cc2)NC(=O)CSC[C@@H](C(N)=O)NC1=O ({CH2CO}-YWKI[NMeY](Me)NTLVNIC-NH2; thioether N-12) | 5.88 | 6.10 | Non-Toxic | inactive | 9 | inactive | inactive | 5.82 | 7.70 |  | < 5.00 | < 5.00 | 4 |
